Results on 25 compounds are retold here after ChEMBL document CHEMBL4257575, “Discovery of Novel Flavonoid Dimers To Reverse Multidrug Resistance Protein 1 (MRP1, ABCC1) Mediated Drug Resistance in Cancers Using a High Throughput Platform with "Click Chemistry"” (J Med Chem, 2018).

Each structure is given as a SMILES string.

The nature of data set [1]: Cytotoxicity against human 2008/MRP1 cells assessed as cell survival at 2 uM after 5 days by MTS assay relative to control. It counts as cell-based. The following applies: read-out: Survival. Background: Tetrazolium assays rely on reduction of a dye to a coloured formazan, in cell work by metabolically active cells.
In data set [2] the target is T1, Multidrug resistance-associated protein 1 (Homo sapiens, UniProt P33527). Nature of the data set: Inhibition of MRP1 in human 2008/MRP1 cells assessed as potentiation of doxorubicin-induced cytotoxicity by measuring cell survival at 2 uM after 5 days by MTS assay relative to control. It counts as cell-based. The following applies: 120 h. The method in brief:
(§1)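 2008/MRP1 cells (retroviral human MRP1 transfectant; RPMI 1640, 10% FBS) at 4,000 per well, with 100 nM doxorubicin plus crude, unpurified click products in DMSO: 2 µM in the primary screen, 1 µM in the secondary. Incubated 5 days at 37 °C. MTS/PMS added for 2 h at 37 °C, absorbance read at 490 nm. % survival is relative to wells without DOX or product. Run in triplicate, at least three experiments.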

A further data set is filed under the species Homo sapiens. Nature of the data set: Inhibition of P-gp in human LCC6MDR cells assessed as potentiation of paclitaxel-induced cytotoxicity by measuring fold reduction in paclitaxel IC50 at 1 uM after 5 days by MTS assay relative to paclitaxel alone. It counts as cell-based.
Data set [3] addresses T1, Multidrug resistance-associated protein 1. Nature of the data set: Inhibition of MRP1 in human 2008/MRP1 cells assessed as potentiation of doxorubicin-induced cytotoxicity by measuring cell survival at 1 uM after 5 days by MTS assay relative to control. It counts as cell-based. The note with it: 120 h. The gist of the method:
as §1

The subject of a further data set is L929. Nature of the data set: Cytotoxicity against mouse L929 cells assessed as reduction in cell survival after 5 days by MTS assay. It counts as cell-based. The following applies: L929, 120 h.
Another data set deals with MRP1. Nature of the data set: in vitro. The following applies: mouse, L929 cells (IC50) versus 2008/MRP1 cells (EC50).

T1 sequence (P33527 whole entry): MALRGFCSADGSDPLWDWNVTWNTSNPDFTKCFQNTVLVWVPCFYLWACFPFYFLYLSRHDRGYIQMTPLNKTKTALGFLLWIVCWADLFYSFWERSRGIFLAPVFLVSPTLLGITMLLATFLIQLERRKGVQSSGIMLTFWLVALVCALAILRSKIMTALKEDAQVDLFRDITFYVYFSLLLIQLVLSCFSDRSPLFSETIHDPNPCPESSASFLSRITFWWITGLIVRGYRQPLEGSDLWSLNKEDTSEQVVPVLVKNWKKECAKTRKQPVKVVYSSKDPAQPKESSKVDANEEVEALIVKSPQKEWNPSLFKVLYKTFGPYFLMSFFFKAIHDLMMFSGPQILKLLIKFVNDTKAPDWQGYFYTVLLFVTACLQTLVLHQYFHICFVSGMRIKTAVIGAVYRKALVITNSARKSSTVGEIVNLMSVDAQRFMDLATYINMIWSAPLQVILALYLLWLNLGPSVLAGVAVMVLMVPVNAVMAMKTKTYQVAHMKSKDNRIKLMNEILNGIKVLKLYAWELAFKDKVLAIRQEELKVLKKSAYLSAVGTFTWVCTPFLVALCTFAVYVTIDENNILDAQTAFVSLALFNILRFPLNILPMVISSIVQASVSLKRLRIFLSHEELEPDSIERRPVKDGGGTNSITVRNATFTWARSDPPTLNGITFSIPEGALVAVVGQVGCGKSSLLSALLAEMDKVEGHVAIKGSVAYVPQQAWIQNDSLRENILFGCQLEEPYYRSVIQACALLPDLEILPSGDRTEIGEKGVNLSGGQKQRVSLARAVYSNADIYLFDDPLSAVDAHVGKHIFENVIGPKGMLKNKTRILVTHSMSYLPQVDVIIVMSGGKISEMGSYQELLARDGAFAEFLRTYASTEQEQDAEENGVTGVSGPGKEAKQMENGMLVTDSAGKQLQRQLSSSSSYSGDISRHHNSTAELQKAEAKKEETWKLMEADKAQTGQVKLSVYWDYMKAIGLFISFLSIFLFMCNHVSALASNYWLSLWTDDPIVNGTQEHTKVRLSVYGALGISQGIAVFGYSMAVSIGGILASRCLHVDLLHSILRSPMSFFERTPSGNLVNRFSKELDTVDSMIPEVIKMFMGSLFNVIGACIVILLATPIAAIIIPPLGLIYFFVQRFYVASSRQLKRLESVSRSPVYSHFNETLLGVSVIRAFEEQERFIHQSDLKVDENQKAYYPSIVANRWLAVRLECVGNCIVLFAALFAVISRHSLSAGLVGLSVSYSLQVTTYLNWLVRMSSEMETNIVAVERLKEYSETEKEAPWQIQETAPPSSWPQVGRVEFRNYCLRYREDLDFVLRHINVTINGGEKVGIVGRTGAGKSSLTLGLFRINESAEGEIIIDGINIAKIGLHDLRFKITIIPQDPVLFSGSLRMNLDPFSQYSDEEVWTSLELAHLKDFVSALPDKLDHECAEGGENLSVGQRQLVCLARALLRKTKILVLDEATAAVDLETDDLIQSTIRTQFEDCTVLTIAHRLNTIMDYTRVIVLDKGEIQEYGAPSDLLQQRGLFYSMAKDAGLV

`O=c1cc(-c2ccc(OCCOCCn3cc(CN(CCOc4ccc5c(=O)cc(-c6ccccc6)oc5c4)Cc4ccccc4)nn3)cc2)oc2ccccc12`: the viability at 120 h, 2 µM in data set [1] worked out at 97%. The Survival in data set [2] came out at 26%; in data set [3], 29%. The Ratio IC50 in the data set filed under Homo sapiens was 38.7. Further, the IC50 (in general, the concentration needed to halve the response being measured) with L929 is greater than 100 µM.
Consider `O=c1cc(-c2ccc(OCCCc3cn(CCOCCOc4ccc(-c5cc(=O)c6ccccc6o5)cc4)nn3)cc2)oc2ccccc12`, for which the viability at 120 h, 2 µM in data set [1] turned out to be 81%. Moreover, the Survival in data set [2] worked out at 29%; in data set [3], 51%. For the same compound, the Ratio IC50 in the data set listed under Homo sapiens was determined as 31.7. Also, in the data set on L929, the IC50 amounted to 60 µM. The selectivity ratio in the data set on MRP1 came out at 531.
For `CCc1ccc(O)c(C(=O)/C=C/c2ccc(OCCCCc3cn(CCOCCOc4ccc(-c5cc(=O)c6ccccc6o5)cc4)nn3)cc2)c1`, the viability at 120 h, 2 µM in data set [1] came to 95%. The Survival in data set [2] stood at 40%; in data set [3], 66%.
For the compound `O=c1cc(-c2ccc(OCCOCCn3cc(CCCOc4ccc(-c5cc(=O)c6ccc(F)cc6o5)cc4)nn3)cc2)oc2ccccc12`, the viability at 120 h, 2 µM in data set [1] is 91%. For the same compound, the Survival in data set [2] was 21%; in data set [3], 29%. For the same compound, in the data set listed under Homo sapiens, the Ratio IC50 was found to be 63.5. Further, in the data set with L929, the IC50 is greater than 100 µM.
In the case of `O=c1cc(-c2ccc(OCCCc3cn(CCOCCOCCOc4ccc(-c5cc(=O)c6cc(F)ccc6o5)cc4)nn3)cc2)oc2cc(F)ccc12`, the viability at 120 h, 2 µM in data set [1] was 95%. The results for the Survival in data set [2] and in data set [3] were 42% and 48%, respectively. The Ratio IC50 in the data set filed under Homo sapiens stood at 22.7. Moreover, in the data set on L929, the IC50 was greater than 100 µM. In addition, the selectivity ratio in the data set on MRP1 was greater than 971.
With `O=c1cc(-c2ccccc2)oc2cc(OCCCc3cn(CCOCCOCCOc4ccc(-c5cc(=O)c6cc(F)ccc6o5)cc4)nn3)ccc12`, the viability at 120 h, 2 µM in data set [1] was 88%. The Survival in data set [2] is on record as 48%; in data set [3], 49%. The Ratio IC50 in the data set filed under Homo sapiens was determined as 16. Further, the IC50 in the data set with L929 was greater than 100 µM. In addition, the selectivity ratio in the data set with MRP1 was greater than 1050.
With `O=c1cc(-c2ccccc2)oc2cc(OCCOCc3cn(CCOCCOCCOc4ccc(-c5oc6ccccc6c(=O)c5OCc5ccccc5)cc4)nn3)ccc12`, the viability at 120 h, 2 µM in data set [1] came out at 95%. Moreover, the Survival in data set [2] is reported as 45%; in data set [3], 48%. Besides, in the data set filed under Homo sapiens, the Ratio IC50 came to 46.7. The IC50 with L929 is greater than 100 µM. In the data set with MRP1, the selectivity ratio was greater than 518.
In the case of `O=c1cc(-c2ccc(OCCOCCn3cc(CCCCOc4ccc5c(=O)cc(-c6ccccc6)oc5c4)nn3)cc2)oc2ccccc12`, the viability at 120 h, 2 µM in data set [1] came to 95%. For the same compound, the Survival in data set [2] is given as 30%; in data set [3], 42%. In addition, in the data set listed under Homo sapiens, the Ratio IC50 amounted to 19.8. Also, the IC50 in the data set with L929 was greater than 100 µM. Besides, the selectivity ratio in the data set with MRP1 is greater than 1150.
For `O=c1cc(-c2ccc(OCCCc3cn(CCOCCOCCOc4ccc5c(=O)cc(-c6ccccc6)oc5c4)nn3)cc2)oc2ccccc12`, the viability at 120 h, 2 µM in data set [1] is 49%. Also, the Survival amounted to 42% in data set [2] and 54% in data set [3].
On to `O=c1cc(-c2ccc(OCCOCCn3cc(CN(Cc4ccccc4)Cc4cn(CCOCCOc5ccc(-c6cc(=O)c7ccccc7o6)cc5)nn4)nn3)cc2)oc2ccccc12`, for which, in data set [1], the viability at 120 h, 2 µM was found to be 92%. Moreover, the Survival in data set [2] came out at 49%; in data set [3], 79%.
With `O=C(/C=C/c1ccc(OCCCCc2cn(CCOCCOc3ccc(-c4cc(=O)c5ccccc5o4)cc3)nn2)cc1)c1ccc(F)cc1O`, in data set [1], the viability at 120 h, 2 µM was 90%. Moreover, the values for the Survival in data set [2] and in data set [3] were 42% and 66%, respectively.
For `Cc1ccc2oc(-c3ccc(OCCCCc4cn(CCOCCOCCOc5ccc6c(=O)cc(-c7ccccc7)oc6c5)nn4)cc3)cc(=O)c2c1` the same measures were 89%, 33% and 65%.
The corresponding values for `O=C(/C=C/c1ccc(OCCCCc2cn(CCOCCOc3ccc(-c4cc(=O)c5ccccc5o4)cc3)nn2)cc1)c1ccccc1O` are 83%, 39% and 56%.
For `O=c1[nH]c(-c2ccc(OCCCc3cn(CCOCCOc4ccc5c(=O)cc(-c6ccccc6)oc5c4)nn3)cc2)nc2ccccc12` the same measures were 65%, 49% and 70%.
Turning to `COc1cccc(COc2c(-c3ccc(OCCOCCn4cc(COCCOc5ccc6c(=O)cc(-c7ccccc7)oc6c5)nn4)cc3)oc3ccccc3c2=O)c1`, the viability at 120 h, 2 µM in data set [1] turned out to be 88%. Also, the Survival in data set [2] is 47%; in data set [3], 71%.
With `O=c1cc(-c2ccc(OCCOCCOCCn3cc(CN(CCOc4ccc5c(=O)cc(-c6ccccc6)oc5c4)Cc4ccccc4)nn3)cc2)oc2ccccc12`, the viability at 120 h, 2 µM in data set [1] stood at 74%. Also, the Survival in data set [2] was 45%; in data set [3], 48 to 63%. Further, in the data set filed under Homo sapiens, the Ratio IC50 is 31.7. Besides, in the data set with L929, the IC50 was greater than 100 µM.
With `COCOc1cc(OCc2ccccc2)c2c(=O)cc(-c3ccc(OCCCc4cn(CCOCCOc5ccc(-c6cc(=O)c7ccccc7o6)cc5)nn4)cc3)oc2c1`, the viability at 120 h, 2 µM in data set [1] worked out at 95%. Further, the Survival in data set [2] is 39%; in data set [3] it was 64%.
For `O=c1cc(-c2ccccc2)oc2cc(OCCOCCn3cc(CN(CCOc4ccc5c(=O)cc(-c6ccccc6)oc5c4)Cc4ccccc4)nn3)ccc12` the same measures were 80%, 46% and 54%.
The corresponding values for `O=c1cc(-c2ccccc2)oc2cc(OCCOCc3cn(CCOCCOc4ccc(-c5oc6ccccc6c(=O)c5OCc5ccccc5)cc4)nn3)ccc12` are 85%, 46% and 56%.
`CN(C)C(=O)CCSC(SCCC(=O)O)c1cccc(/C=C/c2ccc3ccc(Cl)cc3n2)c1` (stereo unspecified) [MK-571]: the IC50 in the data set on L929 is greater than 100 µM.
In the case of `O=c1cc(-c2ccccc2)oc2cc(OCCCCc3cn(CCOCCOCCOc4ccc(-c5cc(=O)c6cc(F)ccc6o5)cc4)nn3)ccc12`, the viability at 120 h, 2 µM in data set [1] was found to be 92%. Further, the values for the Survival in data set [2] and in data set [3] were 47% and 59%, respectively.
Take `Cc1ccc2oc(-c3ccc(OCCCCc4cn(CCOCCOc5ccc6c(=O)cc(-c7ccccc7)oc6c5)nn4)cc3)cc(=O)c2c1`: the viability at 120 h, 2 µM in data set [1] amounted to 93%. Besides, the Survival in data set [2] was found to be 34%; in data set [3], 46%. For the same compound, the Ratio IC50 in the data set listed under Homo sapiens was 54.7. In the data set with L929, the IC50 was greater than 100 µM.
`O=c1cc(-c2ccc(OCCCc3cn(CCOCCOCCOc4ccc(-c5oc6ccccc6c(=O)c5OCc5ccccc5)cc4)nn3)cc2)oc2cc(F)ccc12`: the viability at 120 h, 2 µM in data set [1] amounted to 97%. For the same compound, the results for the Survival in data set [2] and in data set [3] were 37% and 53%, respectively.
The corresponding values for `O=c1cc(-c2ccccc2)oc2cc(OCCN(Cc3ccccc3)Cc3cn(CCOCCOc4ccc(-c5oc6ccccc6c(=O)c5OCc5ccccc5)cc4)nn3)ccc12` are 82%, 49% and 53%.
The corresponding values for `O=c1cc(-c2ccc(OCCCc3cn(CCOCCOCCOc4ccc(-c5oc6ccccc6c(=O)c5OCc5ccccc5)cc4)nn3)cc2)oc2ccccc12` are 39%, 45% and 62%.
